Experimental data from ChEMBL document CHEMBL1133143, “Calpain inhibitors based on the quiescent affinity label concept: high rates of calpain inactivation with leaving groups derived from N-hydroxy peptide coupling reagents” (Bioorg Med Chem Lett, 2000).
Residues, ends and D or L forms follow the SMILES beside them. *: point of attachment. Cbz = O=C(OCc1ccccc1)*; CH2F = FC*

Tests used:
[1] = biological target: Cathepsin B (Homo sapiens) (UniProt P07858); experiment: Ratio of second order rate constant of calpain I to that of cathepsinB
[2] = biological target: T1, Calpain-1 catalytic subunit (Homo sapiens) (UniProt P07384); experiment: Second order rate constant for inactivation of recombinant human Calpain 1 was reported
T1 sequence (whole entry): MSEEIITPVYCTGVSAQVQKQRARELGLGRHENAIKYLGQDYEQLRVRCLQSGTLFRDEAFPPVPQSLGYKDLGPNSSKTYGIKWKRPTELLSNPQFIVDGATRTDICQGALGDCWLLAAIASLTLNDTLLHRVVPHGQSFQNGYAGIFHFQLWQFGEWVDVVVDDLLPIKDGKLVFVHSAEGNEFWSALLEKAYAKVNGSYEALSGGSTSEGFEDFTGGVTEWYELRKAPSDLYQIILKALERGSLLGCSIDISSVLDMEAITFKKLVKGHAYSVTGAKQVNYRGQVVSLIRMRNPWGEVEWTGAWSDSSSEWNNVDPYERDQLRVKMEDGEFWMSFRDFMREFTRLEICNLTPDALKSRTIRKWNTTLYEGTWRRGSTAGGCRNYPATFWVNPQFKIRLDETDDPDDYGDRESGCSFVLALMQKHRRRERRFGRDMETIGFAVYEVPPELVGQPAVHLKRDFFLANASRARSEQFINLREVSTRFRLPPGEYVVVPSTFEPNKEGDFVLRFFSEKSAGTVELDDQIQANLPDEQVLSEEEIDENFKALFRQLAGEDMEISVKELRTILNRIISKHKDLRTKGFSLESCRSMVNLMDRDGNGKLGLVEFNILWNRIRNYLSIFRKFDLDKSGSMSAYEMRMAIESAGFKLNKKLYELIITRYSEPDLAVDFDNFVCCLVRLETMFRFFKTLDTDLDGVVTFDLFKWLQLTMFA
Procedure, shortened: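 Started with 5 mM CaCl2 at ambient temperature. Fluorescence (ex 340/em 440 nm) was recorded continuously. kobs came from an exponential fit, and k2 from the kobs-vs-[I] slope with a (1+S/Km) correction.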

[3] = biological target: Cathepsin B (Homo sapiens) (UniProt P07858); experiment: Second order rate constant for inactivation of human liver cathepsin B was reported
Procedure, shortened: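 Human liver cathepsin B inactivation was run by an analogous progress-curve method (substrate plus inhibitor) under published assay conditions. The second-order rate constant came from progress-curve analysis. Inhibitor was added as quickly as possible before measurement because of limited aqueous stability.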

[4] = biological target: Cathepsin B (Homo sapiens) (UniProt P07858); experiment: Percent inhibition of recombinant calpain I after 5 min of incubation with 10 uM compound
Procedure, shortened: (§1)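 Single-concentration test: 10 inhibitor, 5 min incubation, then percent inhibition of recombinant human calpain I activity measured by the fluorogenic Suc-Leu-Tyr-MNA assay (ex 340/em 440 nm) in Ca2+-initiated buffer at ambient temperature.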

[5] = biological target: T1, Calpain-1 catalytic subunit (Homo sapiens); experiment: Percent inhibition of recombinant Calpain 1 after 5 min of incubation with 10 uM compound; procedure, shortened: as §1

| Ratio [1] | K obs / 1 [2] | K obs / 1 [3] | inhibition [4] | inhibition [5] | Structure (SMILES) |
| --- | --- | --- | --- | --- | --- |
| 0.14 | 1000 M⁻¹ s⁻¹ | 6900 M⁻¹ s⁻¹ |  |  | CC(C)CC(NC(=O)OCc1ccccc1)C(=O)NC(Cc1ccccc1)C(=O)CON1C(=O)C2C3C=CC(C3)C2C1=O (stereo not given) |
| 1.7 | 184000 M⁻¹ s⁻¹ | 107000 M⁻¹ s⁻¹ |  |  | CC(C)CC(NC(=O)OCc1ccccc1)C(=O)NC(Cc1ccccc1)C(=O)COn1nnc2cccnc21 (stereo not given) |
|  | 524000 M⁻¹ s⁻¹ |  | 32% |  | CC(C)CC(NC(=O)OCc1ccccc1)C(=O)NC(CC(C)C)C(=O)NC(Cc1ccccc1)C(=O)COn1nnc2ccccc21 (stereo not given) |
| 454 | 136000 M⁻¹ s⁻¹ | 300 M⁻¹ s⁻¹ |  |  | CC(C)CC(NC(=O)OCc1ccccc1)C(=O)NC(Cc1ccccc1)C(=O)CF (stereo not drawn) (Cbz-Leu-Phe-CH2F; configuration not given here) |
|  |  |  |  | 83% | CC(C)CC(NC(=O)OCc1ccccc1)C(=O)NC(Cc1ccccc1)C(=O)Cn1nnc2ccccc21 (stereo not given) |
| 2.7 | 320000 M⁻¹ s⁻¹ | 118000 M⁻¹ s⁻¹ |  |  | CC(C)CC(NC(=O)OCc1ccccc1)C(=O)NC(Cc1ccccc1)C(=O)COn1nnc2ccccc21 (stereo in doubt; 1d) |
|  | 5800 M⁻¹ s⁻¹ |  |  |  | CC(C)CC(NC(=O)OCc1ccccc1)C(=O)NC(Cc1ccccc1)C(=O)CON1C(=O)CCC1=O (stereo not given) |
|  |  |  |  | 32% | CC(C)CC(NC(=O)OCc1ccccc1)C(=O)NC(Cc1ccccc1)C(=O)CON1C(=O)c2ccccc2C1=O (stereo not given) |
| 0.14 | 63000 M⁻¹ s⁻¹ | 443000 M⁻¹ s⁻¹ |  |  | CCC(NC(=O)C(CC(C)C)NC(=O)OCc1ccccc1)C(=O)COn1nnc2ccccc21 (stereo not given) |
